# From ChEMBL document CHEMBL1287651, “Synthesis and in vitro antibacterial activity of fluoroquinolone derivatives containing 3-(N'-alkoxycarbamimidoyl)-4-(alkoxyimino) pyrrolidines” (2010)
# Columns and labels:
# Type in all cases: functional
# Escherichia coli [1] = assay: Antibacterial activity against Escherichia coli ATCC 25922 after 18 to 24 hrs by twofold serial dilution method
# How it was run: (§1)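 MIC determined by the standard twofold serial dilution method on agar media, screening against Gram-positive and Gram-negative strains. Levofloxacin and gemifloxacin were run alongside as reference drugs.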
# Streptococcus pneumoniae [2] = assay: Antibacterial activity against Streptococcus pneumoniae 08-4 after 18 to 24 hrs by twofold serial dilution method; how it was run: as §1
# Pseudomonas aeruginosa [3] = assay: Antibacterial activity against Pseudomonas aeruginosa ATCC 27853 after 18 to 24 hrs by twofold serial dilution method; how it was run: as §1
# Pseudomonas aeruginosa [4] = assay: Antibacterial activity against Pseudomonas aeruginosa 09-35 after 18 to 24 hrs by twofold serial dilution method; how it was run: as §1
# Enterococcus faecalis [5] = assay: Antibacterial activity against Enterococcus faecalis 08-12 after 18 to 24 hrs by twofold serial dilution method; how it was run: as §1
# Pseudomonas aeruginosa [6] = assay: Antibacterial activity against Pseudomonas aeruginosa 09-34 after 18 to 24 hrs by twofold serial dilution method; how it was run: as §1
# [7] = test system: Staphylococcus epidermidis; assay: Antibacterial activity against methicillin-resistant Staphylococcus epidermidis 09-2 after 18 to 24 hrs by twofold serial dilution method
# How it was run: (§2)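 Standard twofold serial agar dilution method on agar media for MIC determination. Screened against representative Gram-positive and Gram-negative strains. Levofloxacin and GMFX served as control drugs.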
# Pseudomonas aeruginosa [8] = assay: Antibacterial activity against Pseudomonas aeruginosa 09-32 after 18 to 24 hrs by twofold serial dilution method; how it was run: as §1
# Enterococcus faecium [9] = assay: Antibacterial activity against Enterococcus faecium 08-7 after 18 to 24 hrs by twofold serial dilution method; how it was run: as §1
# Klebsiella pneumoniae [10] = assay: Antibacterial activity against Klebsiella pneumoniae 09-21 after 18 to 24 hrs by twofold serial dilution method; how it was run: as §1
# Pseudomonas aeruginosa [11] = assay: Antibacterial activity against Pseudomonas aeruginosa 09-33 after 18 to 24 hrs by twofold serial dilution method; how it was run: as §1
# Klebsiella pneumoniae [12] = assay: Antibacterial activity against Klebsiella pneumoniae 09-22 after 18 to 24 hrs by twofold serial dilution method; how it was run: as §1
# Escherichia coli [13] = assay: Antibacterial activity against Escherichia coli 08-21 after 18 to 24 hrs by twofold serial dilution method; how it was run: as §1
# Klebsiella pneumoniae [14] = assay: Antibacterial activity against Klebsiella pneumoniae 09-23 after 18 to 24 hrs by twofold serial dilution method; how it was run: as §1
# Escherichia coli [15] = assay: Antibacterial activity against Escherichia coli 08-22 after 18 to 24 hrs by twofold serial dilution method; how it was run: as §1
# [16] = test system: Staphylococcus epidermidis; assay: Antibacterial activity against methicillin-resistant Staphylococcus epidermidis 09-3 after 18 to 24 hrs by twofold serial dilution method; how it was run: as §2
# Staphylococcus aureus [17] = assay: Antibacterial activity against methicillin-resistant Staphylococcus aureus 08-1 after 18 to 24 hrs by twofold serial dilution method; how it was run: as §2
# [18] = test system: Staphylococcus epidermidis; assay: Antibacterial activity against methicillin-resistant Staphylococcus epidermidis 09-4 after 18 to 24 hrs by twofold serial dilution method; how it was run: as §2
# Enterococcus faecalis [19] = assay: Antibacterial activity against Enterococcus faecalis 08-10 after 18 to 24 hrs by twofold serial dilution method; how it was run: as §1
# [20] = test system: Staphylococcus epidermidis; assay: Antibacterial activity against methicillin-sensitive Staphylococcus epidermidis 09-6 after 18 to 24 hrs by twofold serial dilution method; how it was run: as §2
# Streptococcus pneumoniae [21] = assay: Antibacterial activity against Streptococcus pneumoniae 08-2 after 18 to 24 hrs by twofold serial dilution method; how it was run: as §1
# [22] = test system: Staphylococcus epidermidis; assay: Antibacterial activity against methicillin-sensitive Staphylococcus epidermidis 09-3 after 18 to 24 hrs by twofold serial dilution method; how it was run: as §2
# Staphylococcus aureus [23] = assay: Antibacterial activity against methicillin-sensitive Staphylococcus aureus 08-2 after 18 to 24 hrs by twofold serial dilution method; how it was run: as §2
# Staphylococcus aureus [24] = assay: Antibacterial activity against Staphylococcus aureus ATCC […] after 18 to 24 hrs by twofold serial dilution method; how it was run: as §1
# Enterococcus faecium [25] = assay: Antibacterial activity against Enterococcus faecium 08-2 after 18 to 24 hrs by twofold serial dilution method; how it was run: as §1
Compound,MIC (Escherichia coli [1]),MIC (Pseudomonas aeruginosa [3]),MIC (Pseudomonas aeruginosa [4]),MIC (Enterococcus faecalis [5]),MIC [7],MIC (Pseudomonas aeruginosa [8]),MIC (Enterococcus faecium [9]),MIC (Klebsiella pneumoniae [10]),MIC (Klebsiella pneumoniae [12]),MIC (Escherichia coli [13]),MIC (Klebsiella pneumoniae [14]),MIC (Escherichia coli [15]),MIC (Staphylococcus aureus [17]),MIC [18],MIC (Enterococcus faecalis [19]),MIC [20],MIC [22],MIC (Staphylococcus aureus [23]),MIC (Staphylococcus aureus [24]),MIC (Enterococcus faecium [25]),also measured
CO/N=C1\CN(c2c(F)cc3c(=O)c(C(=O)O)cn(C4CC4)c3c2F)CC1/C(N)=N\OC (stereo not given),128 µg/mL,4 µg/mL,8 µg/mL,> 128 µg/mL,0.125 µg/mL,8 µg/mL,64 µg/mL,> 128 µg/mL,0.25 µg/mL,> 128 µg/mL,> 128 µg/mL,> 128 µg/mL,0.25 µg/mL,0.25 µg/mL,> 128 µg/mL,0.25 µg/mL,0.125 µg/mL,0.25 µg/mL,0.125 µg/mL,> 128 µg/mL,MIC (Streptococcus pneumoniae [2]): 4 µg/mL; MIC (Pseudomonas aeruginosa [6]): > 128 µg/mL; MIC (Pseudomonas aeruginosa [11]): > 128 µg/mL; MIC [16]: 0.25 µg/mL; MIC (Streptococcus pneumoniae [21]): 16 µg/mL
CCO/N=C1\CN(c2nc3c(cc2F)c(=O)c(C(=O)O)cn3C2CC2)CC1/C(N)=N\OCC (stereo not given),128 µg/mL,128 µg/mL,> 128 µg/mL,> 128 µg/mL,8 µg/mL,> 128 µg/mL,> 128 µg/mL,> 128 µg/mL,128 µg/mL,> 128 µg/mL,> 128 µg/mL,> 128 µg/mL,> 128 µg/mL,32 µg/mL,> 128 µg/mL,> 128 µg/mL,> 128 µg/mL,8 µg/mL,2 µg/mL,> 128 µg/mL,MIC (Streptococcus pneumoniae [2]): > 128 µg/mL; MIC (Pseudomonas aeruginosa [6]): > 128 µg/mL; MIC (Pseudomonas aeruginosa [11]): > 128 µg/mL; MIC [16]: 8 µg/mL; MIC (Streptococcus pneumoniae [21]): > 128 µg/mL
CCn1cc(C(=O)O)c(=O)c2cc(F)c(N3C/C(=N\OC)C(/C(N)=N\O)C3)c(F)c21 (stereo not given),128 µg/mL,1 µg/mL,> 128 µg/mL,> 128 µg/mL,1 µg/mL,1 µg/mL,> 128 µg/mL,> 128 µg/mL,1 µg/mL,> 128 µg/mL,> 128 µg/mL,> 128 µg/mL,0.25 µg/mL,1 µg/mL,> 128 µg/mL,0.25 µg/mL,0.25 µg/mL,0.25 µg/mL,0.25 µg/mL,> 128 µg/mL,MIC (Streptococcus pneumoniae [2]): > 128 µg/mL; MIC (Pseudomonas aeruginosa [6]): 1 µg/mL; MIC (Pseudomonas aeruginosa [11]): 1 µg/mL; MIC [16]: 0.25 µg/mL; MIC (Streptococcus pneumoniae [21]): 1 µg/mL
CCO/N=C1\CN(c2c(F)cc3c(=O)c(C(=O)O)cn(CC)c3c2F)CC1/C(N)=N\OCC (stereo not given),> 128 µg/mL,> 128 µg/mL,> 128 µg/mL,> 128 µg/mL,> 128 µg/mL,> 128 µg/mL,> 128 µg/mL,> 128 µg/mL,> 128 µg/mL,> 128 µg/mL,> 128 µg/mL,> 128 µg/mL,> 128 µg/mL,> 128 µg/mL,> 128 µg/mL,> 128 µg/mL,> 128 µg/mL,> 128 µg/mL,8 µg/mL,> 128 µg/mL,MIC (Streptococcus pneumoniae [2]): > 128 µg/mL; MIC (Pseudomonas aeruginosa [6]): > 128 µg/mL; MIC (Pseudomonas aeruginosa [11]): > 128 µg/mL; MIC (Streptococcus pneumoniae [21]): > 128 µg/mL
C[C@H]1COc2c(N3CCN(C)CC3)c(F)cc3c(=O)c(C(=O)O)cn1c23.C[C@H]1COc2c(N3CCN(C)CC3)c(F)cc3c(=O)c(C(=O)O)cn1c23.O [LEVOFLOXACIN],0.125 µg/mL,0.5 µg/mL,0.25 µg/mL,4 µg/mL,0.25 µg/mL,16 µg/mL,2 µg/mL,8 µg/mL,16 µg/mL,16 µg/mL,8 µg/mL,16 µg/mL,0.125 µg/mL,0.25 µg/mL,8 µg/mL,2 µg/mL,0.125 µg/mL,0.06 µg/mL,0.06 µg/mL,8 µg/mL,MIC [16]: 0.25 µg/mL
